Only some compounds are listed: those with a hit (about 2.2% of all), similar ones and a draw of the others.
CR mimetic SO: reduction of superoxide in aged yeast, primary screen, HTS; S. cerevisiae aged cells, superoxide DHE fluorescence; active compounds read low; superoxide response (% of plate mean), % at 10 µM; 0.18% of 330,000 active; AID 2690, 2010;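 active = superoxide response under a set limit, about three screen SD below normal, cut at about 65% in these data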;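 note: yeast aged for seven days with compound at 30 °C before DHE staining; 100% = average MFI of all compound-treated wells on the plate with controls excluded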
PglD DTNB: C. jejuni PglD acetyltransferase inhibitors, primary screen, biochemical, DTNB colorimetric, single point; purified PglD enzyme, DTNB colorimetric CoA detection; inhibition, % at 12.5 µM; 0.098% of 360,000 active; AID 602405, 2012; in the data active = inhibition above about 16%, passing the limit was not always enough
Ecoli rRNA inh: reduced GFP signal of wild-type E. coli, primary screen, bacterial rRNA inhibitor project, GFP/RFP fluorescence, OD600, single point. AID 720706, 2013. 1.6% of 350,000 active. E. coli WT GFP vs humanized-ribosome RFP mutants, 24 h; active compounds read low; DMSO median 0, no signal -100. GFP signal change (wild-type ribosome), % (concentration not given with the values);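 active = significant combined selectivity score with lowered wild-type GFP, culture density cut under 30%, mutant RFP and density less affected; inactive = any of these conditions unmet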
Mot1-301 SUMO: yeast Mot1-301 growth rescue at high temperature, primary screen, SUMOylation pathway inhibitor project, S. cerevisiae, ATP luminescence, 38.5C. S. cerevisiae Mot1-301 growth rescue; percent above DMSO median, 100 means doubled. growth rescue, % at 18.8 µM. 1% of 320,000 active. AID 2716, 2010;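 active = every valid replicate shows activation above 250% relative to neutral control wells; inactive = the rest, any valid replicate at or below 250%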;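 note: OY570 slx delta 5 strain wells were the positive control but not used for scaling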
Cneo AK release: Cryptococcus neoformans cell lysis inducers, primary screen, AK release luminescence, single concentration; AID 651654, 2012; lysis activity, % at 15 µM; C. neoformans lysis, adenylate kinase release luminescence, 4 h; normalised: neutral wells 0, clomiphene wells 100; 0.2% of 360,000 active;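 active = mean lysis activity across replicates of at least 80%, whatever share of replicates individually reach that level; inactive = mean lysis activity below 80%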
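read-out = cell lysis signal | test system = log-phase Cryptococcus neoformans yeast cells | input = cells at 5 × 10^6 per mL | medium = fresh YPD growth medium | signal = luminescent adenylate kinase detection reagent | timing = 4 h at 37 °C static, read 1 h later | dosing = single dose | controls = Clomiphene as positive lysis control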
The depositor's hits bear a star; x = no result shown.

SMILES | CR mimetic SO | PglD DTNB | Ecoli rRNA inh | Mot1-301 SUMO | Cneo AK release
COc1cc(S(=O)(=O)Nc2cccc3cn[nH]c23)c(OC)cc1C | 101.9 | -1.6 | -3.1 | -1.0 | -0.5
CN(Cc1c(C(=O)N/N=C/c2c(F)cccc2Cl)nnn1-c1nonc1N)c1ccccc1 | 99.9 | 5.9 | -21.6* | -59.3 | -2.9
Cc1ccc(S(=O)(=O)NCc2ccccc2NS(=O)(=O)c2ccc(C)cc2)cc1 | x | x | -35.0 | x | x
C[C@H](O)C#Cc1ccc([C@@H]2[C@H]3CN(C(=O)c4ccncc4)CCCCN3[C@H]2CO)cc1 | x | 11.0 | 3.1 | x | 0.6
C[C@@H]1CN([C@@H](C)CO)C(=O)c2cccc(NS(=O)(=O)c3ccccc3)c2O[C@H]1CN(C)Cc1ccccc1 | x | 2.7 | 1.4 | x | 40.6
COc1cccc(NC(=S)N(Cc2ccc(Cl)cc2)Cc2ccc(C(=O)O)cc2)c1 | 112.8 | x | -32.2* | -9.7 | x
Cc1ccnc(Nc2nc(-c3ccc(Cl)cc3)cs2)c1 | 107.5 | -1.8 | 9.7 | 2.6 | 0.0
CCCNC(=O)C[C@H]1CC[C@@H]2[C@@H](COc3ccc(NC(=O)CCC)cc3C(=O)N2C)O1 | x | -0.2 | 0.0 | x | 1.9
O=C(c1ccccc1F)N1C[C@H]2[C@@H](c3ccccc31)[C@@H](CO)N2CC1CCCCC1 | x | 1.4 | -57.8 | x | 0.7
Cc1ccc(CN2CCN(/N=C/c3ccc(C(F)(F)F)cc3)CC2)c(C)c1 | 109.6 | 3.5 | 15.5 | 325.6* | -2.0
O=C(Nc1ccccc1C(=O)O)c1cccc(S(=O)(=O)Nc2ccc(Br)cc2)c1 | 97.8 | 10.5 | -23.9 | -4.4 | -2.7
C[C@H](NC(=O)C[C@@H]1C[C@@H]2c3cc(NC(=O)NC4CCCCC4)ccc3O[C@@H]2[C@H](CO)O1)c1ccccc1 | x | 1.8 | 1.6 | x | -2.7
Cc1ccc2[nH]c(C(F)(F)F)cc(=O)c2c1 | 92.0 | x | -20.1 | 342.5* | x
COc1ccccc1C#Cc1ccc([C@@H]2[C@H]3CN(CCC(F)(F)F)CCCCN3[C@H]2CO)cc1 | x | 4.7 | -58.6 | x | 81.5*
Cc1noc(C)c1S(=O)(=O)Nc1ccc2c(c1)C(=O)N([C@@H](C)CO)C[C@@H](C)[C@H](CN(C)S(=O)(=O)c1cccs1)O2 | x | 3.4 | 0.3 | x | -0.3
CSc1cccc(NC(=S)N(CCCN2CCC(C)CC2)Cc2cccs2)c1 | 95.8 | 0.6 | -19.0* | -6.8 | 1.2
O=C(C1CCCC1)N1CCCC(Nc2ccc(F)cc2)C1 (stereo not given) | 90.5 | -0.9 | 5.1 | 1.1 | -0.2
COc1ccccc1C1(CC(=O)N2CCOCC2)CCOC(C(C)C)C1 (stereo not given) | 109.6 | -3.5 | x | 569.6* | -4.3
O=C(c1ccco1)c1nnn(Cc2ccccc2)c1-c1ccccc1 | 124.4 | 1.5 | -35.8* | -15.4 | -0.5
COc1ccccc1-n1cccc1C=O | 97.8 | x | 0.7 | 658.7* | x
Cc1ccc2c(c1)-c1c(ssc1=S)C(C)(C)N2C(=O)CSC1=NCCS1 | 91.6 | -2.2 | -26.1* | 20.5 | -5.3
O=C(OCc1c(-c2ccccc2)ncc2ccccc12)c1cccs1 | 82.3 | -0.4 | -20.6* | 46.8 | 1.9
CC(CNS(=O)(=O)c1ccccc1)Sc1ncccn1 (stereo not given) | 100.3 | 2.1 | 3.3 | 346.1* | 4.0
COc1ccccc1C(=O)Nc1ccc2c(c1)OCCO2 | 95.3 | -0.2 | x | -3.2 | -9.1
COC(=O)C[C@@H]1C[C@@H]2c3cc(NC(=O)Nc4ccc(C(F)(F)F)cc4)ccc3O[C@@H]2[C@@H](CO)O1 | x | x | -20.8 | x | x
COc1ccc(N(C(=O)c2ccco2)C(C(=O)NC2CCCC2)c2ccncc2)cc1OC (stereo not given) | 105.4 | -1.6 | -2.3 | 275.2* | 0.2
CCOc1ccc(OCc2cccc(C(=O)O)c2)cc1 | 140.8 | 2.5 | -23.5* | 3.7 | -1.7
CCOc1ccc(C(=O)C(CN2CCOCC2)c2ccccc2)cc1 (stereo not given) | 100.5 | -6.6 | x | 286.9* | -3.6
CNC[C@@H]1OCCCC[C@@H](C)Oc2ccc(NS(=O)(=O)c3ccccc3)cc2C(=O)N([C@@H](C)CO)C[C@H]1C | x | 0.0 | 4.8 | x | 0.9
O=C(COc1ccccc1/C=C1/NC(=O)NC1=O)Nc1ccccc1 | 102.0 | -2.2 | -26.2* | -7.0 | -2.9

Screening results as filed in PubChem.
